Values belong to the compound of their own block, whether it stands above or below them. The source made the active and inactive calls. The calls are words filed in the database; no cut-off is given here.
Legend:
P-glycoprotein = test: Substrate activity at human P-glycoprotein stably expressed in MDCK cells assessed as efflux ratio at 1 uM measured after 5 to 20 mins by UPLC-MS/MS analysis; assay type: ADME, cell-based; conditions: MDCK-MDR1, time 5-20 min
Procedure, shortened: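 CRISPR canine-MDR1-knockout MDCKII cells stably expressing human MDR1, with the knockout parent line as control. Cells grown 5 days on TransWell filters and preincubated in HBSS 30 min at 37 °C. Compound at 1 μM added apical or basolateral. Receiver sampled at 5, 10 and 20 min; UPLC-MS/MS.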

[1] = AUC (0 to 8 hrs) in C57BL/6J mouse brain at 10 mg/kg, po administered as single dose by mass spectrometry based UHPLC analysis; assay type: ADME, organism-based; design: time < 8 hr, route oral, dose 10 mg/kg
Procedure, shortened: (§1)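 Female C57BL/6J mice, one oral dose of 10 mg/kg in 20% Captisol; plasma and brain levels over time, n = 3 per time point (mean).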

Mus musculus [2] = test: In vivo inhibition of mTORC1 signalling in C57BL/6J mouse brain assessed as reduction in RPS6 phosphorylation at S235/236 residue at 25 mg/kg, po incubated for 30 mins by Western blot analysis; assay type: functional, organism-based
Procedure, shortened: (§2)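 Female C57BL/6J mice dosed at 25 mg/kg p.o.; cortex collected 30 min later and lysed. Equal protein run on SDS-PAGE and western blotted for pS6(Ser235/236), pPKB(Ser473) and α-tubulin, detected by HRP secondary antibodies and ECL. Signal expressed as % of control cortex, n = 3, mean ± SEM, unpaired t-test.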

[3] = Metabolic stability in Sprague-Dawley rat hepatocytes assessed as half-life at 5 uM incubated for 3 hrs by LC-MS analysis; assay type: ADME, cell-based, Hepatocyte
Procedure, shortened: (§3)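 Cryopreserved primary hepatocytes in suspension from CD-1 mouse, Sprague-Dawley rat, Beagle dog and human. Compound at 5 μM final (from 10 mM DMSO stock). Samples taken at 0, 15, 60, 90 and 180 min and quenched with ACN plus internal standard. Parent quantified by LC-MS. Hepatocyte-free medium incubations served as negative control; 7-ethoxycoumarin as positive control. Duplicate; CLint per 10^6 cells and t1/2.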

[4] = AUC (0 to 8 hrs) in C57BL/6J mouse plasma at 10 mg/kg, po administered once a day for 4 consecutive days by mass spectrometry based UHPLC analysis; assay type: ADME, organism-based; design: route oral, time 4 day, dose 10 mg/kg
Procedure, shortened: (§4)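 Female C57BL/6J mice given 10 mg/kg p.o. in 20% Captisol once daily for 4 consecutive days. Plasma and brain sampled after the final dose on day 4, n = 3 per time point.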

[5] = Tmax in C57BL/6J mouse brain at 10 mg/kg, po administered once a day for 4 consecutive days by mass spectrometry based UHPLC analysis; assay type: ADME, organism-based; conditions: time 4 day
Procedure, shortened: (§5)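 Female C57BL/6J mice dosed orally at 10 mg/kg in 20% Captisol, either once or once daily for 4 days with sampling after the last dose on day 4. Plasma and brain concentrations followed over time. Tmax taken from at least 3 time points.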

Mus musculus [6] = test: In vivo inhibition of mTORC2 in C57BL/6J mouse assessed as reduction in PKB/Akt phosphorylation at Ser473 in brain at 25 mg/kg, po measured after 8 hrs by Western blot analysis; assay type: functional, organism-based
Procedure, shortened: (§6)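 Time course in female C57BL/6J mice after 25 mg/kg p.o.: cortex taken at set time points and western blotted for pS6 and pPKB. Signals quantified against α-tubulin as % of control cortex; n = 3 per time point and n = 9 controls. Brain compound level measured in the same mice.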

[7] = Cmax in C57BL/6J mouse brain at 25 mg/kg, po administered as single dose by mass spectrometry based UHPLC analysis; assay type: ADME, organism-based; design: route oral, dose 25 mg/kg
Procedure, shortened: (§7)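 One oral dose of 25 mg/kg to female C57BL/6J mice. Plasma and brain concentrations followed over time, n = 3 per time point (mean).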

Mus musculus [8] = test: In vivo inhibition of mTORC1 signalling in C57BL/6J mouse assessed as reduction in RPS6 phosphorylation at S235/236 residue in brain at 25 mg/kg, po measured after 8 hrs by Western blot analysis; assay type: functional, organism-based; procedure, shortened: as §6
[9] = Tmax in C57BL/6J mouse plasma at 10 mg/kg, po administered once a day for 4 consecutive days by mass spectrometry based UHPLC analysis; assay type: ADME, organism-based; conditions: time 4 day; procedure, shortened: as §5
[10] = AUC (0 to 8 hrs) in male Sprague-Dawley rat brain at 5 mg/kg, po; assay type: ADME, organism-based; design: time < 8 hr, route oral, dose 5 mg/kg; conditions: in vivo
Procedure, shortened: (§8)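 Male Sprague Dawley rats, single oral dose of 5 mg/kg. Plasma and brain concentrations measured over 8 h, n = 3, mean ± SEM; AUC0−8 computed from the time course.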

[11] = Clearance in C57BL/6J mouse plasma at 25 mg/kg, po administered as single dose by mass spectrometry based UHPLC analysis; assay type: ADME, organism-based; procedure, shortened: as §7
[12] = AUC (0 to 8 hrs) in male Sprague-Dawley rat plasma at 5 mg/kg, po; assay type: ADME, organism-based; design: time < 8 hr, route oral, dose 5 mg/kg; procedure, shortened: as §8
Mus musculus [13] = test: In vivo inhibition of mTORC1 signalling in C57BL/6J mouse assessed as reduction in RPS6 phosphorylation at S235/236 residue in brain at 25 mg/kg, po measured after 0.5 to 2 hrs by Western blot analysis; assay type: functional, organism-based; conditions: time 0.5-2 hrs; procedure, shortened: as §6
[14] = Elimination half life in C57BL/6J mouse plasma at 10 mg/kg, po administered as single dose by mass spectrometry based UHPLC analysis; assay type: ADME, organism-based; conditions: read-out: beta t1/2 (converted); procedure, shortened: as §1
[15] = AUC (0 to 8 hrs) in C57BL/6J mouse brain at 10 mg/kg, po administered once a day for 4 consecutive days by mass spectrometry based UHPLC analysis; assay type: ADME, organism-based; design: route oral, time 4 day, dose 10 mg/kg; procedure, shortened: as §4
[16] = Metabolic stability in Beagle dog hepatocytes assessed as half-life at 5 uM incubated for 3 hrs by LC-MS analysis; assay type: ADME, cell-based, Canis lupus familiaris, Hepatocyte; procedure, shortened: as §3
[17] = Toxicity in Balb/c nude mouse assessed as change in body weight at 150 mg/kg, po administered once daily for 14 days measured for 7 days starting from post last dose; assay type: organism-based; conditions: in vivo, 504 h, time 21 day
Mus musculus [18] = test: In vivo inhibition of mTORC2 signalling pathway in C57BL/6J mouse assessed as reduction in PKB/Akt phosphorylation at Ser473 in brain at 25 mg/kg, po incubated for 30 mins by Western blot analysis; assay type: functional, organism-based; procedure, shortened: as §2
[19] = Elimination half life in C57BL/6J mouse brain at 25 mg/kg, po administered as single dose by mass spectrometry based UHPLC analysis; assay type: ADME, organism-based; conditions: read-out: beta t1/2 (converted); procedure, shortened: as §7
[20] = Cmax in C57BL/6J mouse plasma at 10 mg/kg, po administered once a day for 4 consecutive days by mass spectrometry based UHPLC analysis; assay type: ADME, organism-based; design: route oral, dose 10 mg/kg, time 4 day; procedure, shortened: as §4
[21] = Intrinsic clearance in human hepatocytes assessed per million cells at 5 uM incubated for 3 hrs by LC-MS analysis; assay type: ADME, cell-based, Hepatocyte; conditions: read-out: CLH; procedure, shortened: as §3
[22] = Clearance in C57BL/6J mouse plasma at 10 mg/kg, po administered as single dose by mass spectrometry based UHPLC analysis; assay type: ADME, organism-based; procedure, shortened: as §1
Mus musculus [23] = test: In vivo inhibition of PI3Kalpha C57BL/6J mouse assessed as increase in plasma insulin concentration at 25 mg/kg, po measured after 8 hrs by ELISA; assay type: functional, organism-based
Procedure, shortened: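 Female C57BL/6J mice given one oral dose (25 mg/kg); plasma insulin and glucose monitored over time, mean ± SEM.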

[24] = Clearance in C57BL/6J mouse plasma at 10 mg/kg, po administered once a day for 4 consecutive days by mass spectrometry based UHPLC analysis; assay type: ADME, organism-based; conditions: time 4 day; procedure, shortened: as §4
[25] = Intrinsic clearance in Sprague-Dawley rat hepatocytes assessed per million cells at 5 uM incubated for 3 hrs by LC-MS analysis; assay type: ADME, cell-based, Hepatocyte; conditions: read-out: CLH; procedure, shortened: as §3

efflux ratio at 1 µM (P-glycoprotein): 1.5
Structure (SMILES): C[C@@H]1COCCN1c1nc(-c2cnc(N)cc2C(F)F)nc(N2CCOCC2(C)C)n1

AUC(0-t) at 8 h [1]: 4650 ng·h/mL | half-life at 5 µM [3]: 2.7 h | AUC at 96 h [4]: 2370 ng·h/mL | Tmax [5]: 0.5 h | Cmax [7]: 3340 ng/mL | Tmax [9]: 0.5 h | AUC [10]: 3689 ng·h/g | CL/F [11]: 40.5 mL/min/kg | AUC(0-t) at 8 h [12]: 2430 ng·h/mL | half-life [14]: 3 h | AUC at 96 h [15]: 3050 ng·h/mL | half-life at 5 µM [16]: 8.17 h | half-life [19]: 2.4 h | Cmax [20]: 947 ng/mL | hepatocyte CLint at 5 µM [21]: 5.3 µL/min/1e6 cells | CL/F [22]: 56.6 mL/min/kg | CL/F [24]: 64.9 mL/min/kg | hepatocyte CLint at 5 µM [25]: 5.3 µL/min/1e6 cells
Structure (SMILES): C[C@@H]1COCCN1c1nc(-c2cnc(N)cc2C(F)F)nc(N2[C@H](C)COC[C@@H]2C)n1
inhibition (Mus musculus [2]): Active | inhibition (Mus musculus [6]): inactive | inhibition (Mus musculus [8]): inactive | inhibition (Mus musculus [13]): Active | Activity [17]: Non-Toxic | inhibition (Mus musculus [18]): Active | inhibition (Mus musculus [23]): inactive

Source: ChEMBL document CHEMBL4715860 (J Med Chem, 2020)
